# Screens as filed in PubChem.
# Sampled rows, rich in hits. Any-hit rate of the full collection: about 1.5%.
# NTR1 agonist = activates human neurotensin receptor 1; P30989; NTR1-U2OS beta-arrestin-GFP spot imaging, agonist mode; activation, % at 20 µM; hit rate 0.17% among 330,000;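 active = activation at or above 40% of the spot to cytoplasm intensity ratio, with at least 20 cells analyzed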
# Target sequence (P30989 whole entry, looked up): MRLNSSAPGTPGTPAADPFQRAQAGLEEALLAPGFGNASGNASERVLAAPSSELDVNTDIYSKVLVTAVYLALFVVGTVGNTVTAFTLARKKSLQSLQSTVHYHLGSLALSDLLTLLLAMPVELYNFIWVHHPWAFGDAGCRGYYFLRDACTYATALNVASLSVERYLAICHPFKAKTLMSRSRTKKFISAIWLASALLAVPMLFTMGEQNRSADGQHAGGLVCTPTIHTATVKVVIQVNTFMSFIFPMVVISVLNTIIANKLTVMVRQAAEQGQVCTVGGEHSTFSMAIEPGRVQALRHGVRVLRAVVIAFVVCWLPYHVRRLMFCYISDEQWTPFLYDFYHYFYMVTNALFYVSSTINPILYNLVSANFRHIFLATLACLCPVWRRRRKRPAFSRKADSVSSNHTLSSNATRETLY
# APJ antagonist = APJ receptor antagonism; P35414; CHO-K1 APJ beta-arrestin complementation, luminescence; inhibition, % at 20 µM; hit rate 0.32% among 330,000; AID 2521;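 active = inhibition above about 40% at 20 µM, limit read from the data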;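 note: cells challenged with 10 nM apelin-13 agonist together with compound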
# CXCR6 inh = CXCR6 (human) receptor inhibition; inhibition, % at 20 µM; AID 602244; CHO-K1 PathHunter CXCR6 beta-arrestin, luminescence; hit rate 0.36% among 360,000; O00574; in the data active = inhibition above about 34%, passing the limit was not always enough;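 note: antagonist mode with CXCL16 agonist at 10 nM final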
# CCR6 antag = CCR6 (human) receptor antagonism | inhibition, % at 20 µM | P51684 | CHO-K1 CCR6 PathHunter beta-arrestin, luminescence, CCL20-stimulated | hit rate 0.49% among 340,000;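 active = compounds whose inhibition of the agonist-driven luminescence signal at 20 µM reaches about 50%, limit read from the data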;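 note: cells stimulated with CCL20 at 14 nM final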
# HTR2A ag = agonists of mouse serotonin 5-HT2A receptor (HTR2A). CHO-K1 mHTR2A beta-arrestin complementation, luminescence; percent of 30 µM serotonin response. activation, % at 7.6 µM. hit rate 0.66% among 360,000. AID 624169;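 active = activation above a run cutoff, the mean activation of all tested compounds plus 3 SD, cut at about 14% in these data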
# APJ agonist = agonists of human APJ apelin receptor | CHO-K1 APJ PathHunter beta-arrestin, luminescence; 0% DMSO wells, 100% apelin | activation, % at 20 µM | hit rate 0.11% among 330,000;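 active = activation more than six SD over the plate average, tested at 20 µM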
#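 Test system: CHO-K1 APJ beta-arrestin complementation cell line | Compound: Single test compound dose, 20 µM final, 1% DMSO | Incubation: Compound 90 min 25 °C, reagent 1 h | Measured by: beta-gal luminescence | Read-out basis: APJ–arrestin association signal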
# A number is an active result; n = inactive; x = no result shown.
SMILES,NTR1 agonist,APJ antagonist,CXCR6 inh,CCR6 antag,HTR2A ag,APJ agonist
O=C(Nc1c(C(=O)N2CCOCC2)cnn1-c1ccccc1)c1ccc(F)cc1,n,n,n,n,15,n
c1ccc(CN2CCN(c3ncnc4nc[nH]c34)CC2)cc1,n,n,n,n,23.7,n
FC(F)(F)c1cccc(NC(=S)N2CCN(c3cccc(C(F)(F)F)c3)CC2)c1,n,n,n,n,15,n
Cc1ccc(-c2noc(CSc3nnc(Cc4cccs4)n3-c3ccccc3)n2)cc1,n,n,n,n,21.4,n
COc1cc2c(cc1OC)C(c1ccc(-c3ccccc3Cl)o1)=NCC2,58.2,n,n,n,n,n
Cc1noc(C)c1COc1ccc(C(=O)Nc2nnc(CC(C)C)s2)cc1,n,n,n,n,n,n
C=CCN(C(=O)c1ccc(Cl)cc1)c1ccccc1C(=O)NCC(=O)O,n,n,n,n,n,n
FC(F)(F)C1=Nc2cccc3cccc(c23)N1,n,n,62,80,n,n
Cc1ccc(N=C2C(=O)Nc3ccccc32)cc1C,n,n,n,52,n,n
COc1cc(C(C)=O)ccc1OCC(=O)N(CCC1=CCCCC1)c1c(N)n(Cc2ccccc2)c(=O)[nH]c1=O,n,n,n,n,n,n
O=C(OCn1ncc(Br)c(Br)c1=O)c1ccccc1Cl,n,n,49,n,n,n
CCOc1ccc(CNC(=S)Nc2ccccc2)cc1Cl,n,n,n,n,n,n
Cc1[nH]n(-c2ccccc2)c(=O)c1N=Nc1ccc2c(c1)OCCO2,n,n,n,n,n,n
CCCn1c2ccccc2c2nnc(SCC(=O)Nc3ncccn3)nc21,n,n,43,63,n,n
CCOC(=O)c1cccc(NC(=O)/C=C/c2cccc([N+](=O)[O-])c2)c1,n,n,n,n,n,n
Cc1c(N=Nc2ccc(O)cc2)c(=O)n(-c2ccccc2)n1C,n,n,n,n,n,n
O=S(=O)(Nc1nccs1)c1ccc(NS(=O)(=O)c2c(F)cc(F)c(Cl)c2F)cc1,n,n,n,n,n,n
CC(=O)OC[C@]12CC[C@H]3[C@@](C)(CC[C@H]4C(C)(C)CCC[C@]34C)[C@@H]1C[C@H](C1=CC(=O)O[C@@H]1OC(C)=O)O2,n,n,x,x,x,11.2
O=C1NC[C@H](c2ccccc2)OC(=O)[C@H](Cc2ccc(F)cc2)CC/C=C/C[C@H]1CC(=O)N(CCO)Cc1ccccc1,n,x,48,n,n,x
Cc1ccc2cccc(N=Cc3c(C)[nH]n(-c4ccccc4)c3=O)c2n1,x,x,69.4,88.9,n,x
O=C(Nc1ccc2cn[nH]c2c1)c1c(Cl)cccc1Cl,n,n,n,n,n,n
COc1ccc(CC(=O)N(C)c2ccccc2)cc1S(=O)(=O)N1CCOCC1,x,x,n,x,n,x
CN1CCN(C2=C(Cl)C(=O)C(c3cnc(N4CCCCC4)s3)=C(Cl)C2=O)CC1,n,n,n,74,n,n
O=C1C=CC2(O[C@H](c3ccccc3)[C@@H](c3ccccc3)O2)[C@H](Sc2ccccc2O)C1,x,x,94.0,103.6,n,x
Cn1cnc([N+](=O)[O-])c1S(=O)(=O)Oc1cccc2ccccc12,x,x,49,74,n,x
SMILES,NTR1 agonist,APJ antagonist,CXCR6 inh,CCR6 antag,HTR2A ag,APJ agonist
CCOC(=O)C1=C(C)NC(C)=C(C(=O)OCC)C1c1ccccc1/C=C/C(=O)OC(C)(C)C,47,n,x,x,x,n
CCOC(=O)C1=NN(C(=O)c2ccc(C)cc2)C(O)(c2ccc(Cl)cc2)C1 (centres undefined),n,n,n,n,n,n
OC(COc1c(Cl)cc(Cl)cc1Cl)CN1CCCCC1 (centres undefined),n,n,n,69,n,n
CCOC(=O)c1c(S(=O)(=O)NCC(=O)N2CCN(c3ccc(OC)cc3)CC2)c(C)n(C)c1C,n,n,n,n,n,n
COc1ccc(NC(=O)CN2CCCCC2)c([N+](=O)[O-])c1,n,n,n,n,16,n
O=C1CSC(=S)N1/N=C/C=C/c1ccccc1,n,n,46,n,n,n
CS(=O)(=O)c1ncc(Cl)c(C(=O)Nc2ccc3ccccc3c2)n1,x,x,70,81,n,x
Cc1ccc(C(=O)NN2C(=O)/C(=C/c3cn(C)c4ccccc34)SC2=S)cc1,x,x,n,n,n,x
CC(C)(C)CN1CCNC(=O)C1CC(=O)N1CCN(c2ccccc2)CC1 (centres undefined),n,n,n,n,n,n
CC(C)=C(NC(=O)c1ccccc1)C(=O)Nc1cccc(C)c1,n,n,n,n,n,n
Cc1[nH]n(-c2ccccc2)c(=O)c1N=Nc1c(O)cc(S(=O)(=O)N(C)C)c2ccccc12,n,n,n,68,n,n
O=C(CN1CCN(c2ccccn2)CC1)Nc1ccccc1,n,n,n,n,n,n
CC(C)(C)c1ccc(CN2N=Nc3ccccc3S2(=O)=O)cc1,n,n,49,64,n,n
CCC(Sc1nnc(-c2ccco2)n1C)C(=O)Nc1nnc(C)s1 (centres undefined),n,n,n,n,n,n
Cc1ccc(NC(=O)c2cccc(S(=O)(=O)N3CCc4ccccc4C3)c2)nc1,n,n,n,n,n,n
CNc1ccc(N=Nc2cccc3ncccc23)cc1,x,x,41.4,60.9,n,x
CC1=NN(c2ccccc2)C(=O)/C1=C\C=C\c1ccccc1,n,n,n,n,n,n
COc1ccc(N2CCN(C(=O)COC(=O)c3cnccn3)CC2)cc1,n,n,n,n,n,n
CCOC(=O)c1ccc(NC(=O)c2nc[nH]c2C(=O)N[C@@H](CC(C)C)C(=O)OC(C)(C)C)cc1,n,n,n,n,n,n
C(=C\c1sc(Nc2ccccc2)n[n+]1-c1ccccc1)/c1ccccc1,x,x,n,66,n,x
CC1(C)CC(=O)C2=C(C1)Nc1ccccc1NC2,n,n,n,n,n,n
CC1(C)NC(=O)N(CC(=O)OCC(=O)c2ccc(Br)s2)C1=O,n,n,n,n,n,n
COc1ccc(NC(=S)N2CCC(C(=O)c3ccc(OC)cc3)CC2)cc1,n,n,n,n,n,n
CN(C1=NS(=O)(=O)c2ccccc21)c1ccc(OC(=O)c2ccccc2F)cc1,x,x,n,x,n,x
C=CCc1c(O)c(CC)cc2c(C)cc(=O)oc12,n,n,n,n,n,n
